Experimental data taken from the M2OR odorant receptor database.

Molecular target: T1, OR1L3 (Homo sapiens) (UniProt Q8NH93)
T1 sequence (whole entry): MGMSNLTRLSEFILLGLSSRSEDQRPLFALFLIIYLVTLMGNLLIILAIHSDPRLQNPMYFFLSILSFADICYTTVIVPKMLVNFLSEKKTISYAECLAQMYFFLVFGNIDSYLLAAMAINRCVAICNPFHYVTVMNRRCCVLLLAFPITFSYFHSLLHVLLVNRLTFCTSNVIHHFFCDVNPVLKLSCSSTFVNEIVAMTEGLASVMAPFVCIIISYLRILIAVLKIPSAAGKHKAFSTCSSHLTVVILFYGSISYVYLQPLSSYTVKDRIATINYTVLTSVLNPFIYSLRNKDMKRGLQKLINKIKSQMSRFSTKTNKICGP
Details: stereoisomer not certain
How it was run: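 Whether a receptor–molecule pair is responsive (active) rests on the original authors' judgment that its measured signal was statistically different from baseline. Pairs without that judgment are non-responsive (inactive). Sources used varied assay methods, commonly transient luciferase assays in mammalian cell lines.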
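Also: active if original authors judged signal statistically different from baseline.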

Odorant receptor agonist call, inactive:
CCc1ccc(CC(C)(C)C=O)cc1, Cc1occc(=O)c1OC(=O)C(C)C, CCCCC1CCC(=O)O1 (stereo unspecified), CCCCCC1C(=O)CCC1CC(=O)OC (stereo unspecified), CCCC(C)C(=O)OCC (stereo unspecified), CC(C)=CCCC(C)=CCO, Cc1ccc(C(C)C)cc1O, CCC=C(C)C(O)CCCCC (stereo unspecified), C=CC(C)(CCC=C(C)C)OC(C)=O (stereo unspecified), CC(C)=CCCC(C)CC=O (stereo unspecified), CC(=O)C=CC1=C(C)CCCC1(C)C, CC1=CCC2CC1C2(C)C (stereo unspecified), CCCCCC1COCCC1OC(C)=O (stereo unspecified), CC(C)CCCC(C)(C)O, COC1CC2CC1C1CC(C=O)CC21 (stereo unspecified), CC(=O)OCc1ccccc1, CC(C)(C)C1CCCCC1OCCCCO (stereo unspecified), C=CCOC(=O)COCCC(C)C, CCOC(=O)CC1(C)OCCO1, CC(CC=O)c1ccc(C(C)(C)C)cc1 (stereo unspecified), CCCCCCCCC(OC(C)=O)OC(C)=O
